{"source": "ChEMBL document CHEMBL1129463", "about": "“Discovery of 1,5-benzodiazepines with peripheral cholecystokinin (CCK-A) receptor agonist activity (II): Optimization of the C3 amino substituent” (J Med Chem, 1996)", "key": {"Mus musculus [1]": {"tested_on": "Mus musculus", "test": "Compound was tested in vivo Percent Maximal response activity in mouse gallbladder emptying assay at dose of 1 nmol/kg ip"}, "Cavia porcellus [2]": {"organism": "Cavia porcellus", "test": "In vitro Functional activity on the isolated guinea pig gallbladder following incubation at 1 micro M percent contraction normalized to that for CCK-8", "in_short": "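Contraction is expressed as percent of the CCK-8 (1 μM) response. Non-contracting compounds were tested for antagonism against a CCK-8 curve (10⁻¹¹ to 10⁻⁶ M).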"}, "Mus musculus [3]": {"tested_on": "Mus musculus", "test": "Compound was tested in vivo for Percent Maximal response in mouse gallbladder emptying assay at dose of 1 umol/kg po", "format": "functional"}, "Mus musculus [4]": {"tested_on": "Mus musculus", "test": "Compound was tested in vivo for its activity in mouse gallbladder emptying assay at dose of 0.1 umol/kg ip", "format": "functional"}, "Rattus norvegicus [5]": {"tested_on": "Rattus norvegicus", "test": "Compound was tested in vivo for its Percent Maximal anorectic potency in rats at dose of 0.1 umol/kg ip", "format": "functional"}, "Mus musculus [6]": {"tested_on": "Mus musculus", "test": "Compound was tested in vivo for its activity in mouse gallbladder emptying assay at dose of 1 umol/kg po", "format": "functional"}, "[7]": {"molecular_target": "T1, Cholecystokinin receptor type A (Homo sapiens, UniProt P32238)", "T1 sequence (P32238 whole entry)": "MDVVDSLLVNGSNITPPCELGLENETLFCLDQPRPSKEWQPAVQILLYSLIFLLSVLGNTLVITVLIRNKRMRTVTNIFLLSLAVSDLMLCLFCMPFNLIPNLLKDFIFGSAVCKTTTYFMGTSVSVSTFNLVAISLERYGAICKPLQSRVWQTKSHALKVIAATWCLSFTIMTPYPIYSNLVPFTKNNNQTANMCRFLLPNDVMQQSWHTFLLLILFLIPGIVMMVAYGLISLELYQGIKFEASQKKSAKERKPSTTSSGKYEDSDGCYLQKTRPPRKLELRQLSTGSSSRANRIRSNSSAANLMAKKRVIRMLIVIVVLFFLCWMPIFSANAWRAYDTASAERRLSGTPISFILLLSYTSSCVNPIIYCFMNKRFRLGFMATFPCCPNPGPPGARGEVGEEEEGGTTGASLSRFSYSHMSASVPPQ", "test": "Compound was tested in vitro for its ability to displace [125I]Bolton-Hunter CCK-8 from membrane preparation isolated from CHO-KI cells stably transfected with cDNA of human Cholecystokinin type A receptor", "format": "cell membranes"}, "Cavia porcellus [8]": {"organism": "Cavia porcellus", "test": "In vitro functional activity on the isolated guinea pig gallbladder", "set-up": "concentration or dose not given beside the values"}, "Cavia porcellus [9]": {"organism": "Cavia porcellus", "test": "Maximum contractile response at 30 uM, normalized to CCK-8 (1 uM)", "format": "functional"}, "Rattus norvegicus [10]": {"tested_on": "Rattus norvegicus", "test": "Compound was tested in vivo for its Percent Maximal anorectic potency in rats at dose of 1 umol/kg po", "format": "functional"}, "Cavia porcellus [11]": {"organism": "Cavia porcellus", "test": "In-vitro potency on the isolated guinea pig gallbladder", "format": "functional"}, "[12]": {"molecular_target": "T2, Gastrin/cholecystokinin type B receptor (Homo sapiens, UniProt P32239)", "T2 sequence (P32239 whole entry)": "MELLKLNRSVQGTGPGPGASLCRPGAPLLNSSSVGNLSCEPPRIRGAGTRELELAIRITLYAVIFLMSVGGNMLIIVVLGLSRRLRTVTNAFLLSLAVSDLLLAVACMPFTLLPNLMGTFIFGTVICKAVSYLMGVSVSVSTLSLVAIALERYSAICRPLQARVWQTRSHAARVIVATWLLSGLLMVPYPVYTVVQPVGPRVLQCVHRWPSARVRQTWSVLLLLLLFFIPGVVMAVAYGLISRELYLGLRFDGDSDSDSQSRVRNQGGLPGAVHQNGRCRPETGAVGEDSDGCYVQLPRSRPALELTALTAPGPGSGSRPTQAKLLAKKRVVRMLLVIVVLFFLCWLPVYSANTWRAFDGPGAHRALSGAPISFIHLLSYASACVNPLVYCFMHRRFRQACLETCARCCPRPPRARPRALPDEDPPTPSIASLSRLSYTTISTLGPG", "test": "Compound was tested in vitro for its ability to displace [125I]Bolton-Hunter CCK-8 from membrane preparation isolated from CHO-KI cells stably transfected with cDNA of human Cholecystokinin type B receptor", "format": "cell membranes"}, "Rattus norvegicus [13]": {"tested_on": "Rattus norvegicus", "test": "Compound was tested in vivo for its anorectic potency in rats at dose of 0.5 umol/kg ip"}}, "data": [{"smiles": "CC(C)N(C(=O)CN1C(=O)C(NC(=O)Nc2cccc(C(=O)O)c2)C(=O)N(c2ccccc2)c2ccccc21)c1ccccc1", "note": "(stereo not drawn)", "values": [{"measurement": "Max", "setting": "Mus musculus [1]", "value": 73, "unit": "%"}, {"measurement": "Activity", "setting": "Cavia porcellus [2]", "value": 95, "unit": "%"}, {"measurement": "Max", "setting": "Mus musculus [3]", "value": 77, "unit": "%"}, {"measurement": "ED50", "setting": "Mus musculus [4]", "value": 0.0071, "unit": "µmol/kg"}, {"measurement": "Max", "setting": "Rattus norvegicus [5]", "value": 87, "unit": "%"}, {"measurement": "ED50", "setting": "Mus musculus [6]", "value": 0.055, "unit": "µmol/kg"}, {"measurement": "IC50", "setting": "[7]", "value": 126, "unit": "nM"}, {"measurement": "Activity", "setting": "Cavia porcellus [8]", "value": 100, "unit": "%"}, {"measurement": "Max", "setting": "Cavia porcellus [9]", "value": 102, "unit": "%"}, {"measurement": "Max", "setting": "Rattus norvegicus [10]", "value": 58, "unit": "%"}, {"measurement": "EC50", "setting": "Cavia porcellus [11]", "value": 39.8, "unit": "nM"}, {"measurement": "IC50", "setting": "[12]", "value": 10, "unit": "nM"}, {"measurement": "ED50", "setting": "Rattus norvegicus [13]", "value": 0.06, "unit": "µmol/kg"}]}]}
